Experimental data pooled from the literature.
Target: Protein kinase C eta type (PRKCH, Homo sapiens, UniProt P24723)

Structure (SMILES) | observed | mode | technique | tested at | measurement | value
O=C(Nc1cnn(-c2csc(C(=O)NC3COC3)c2)c1)Nc1ccccc1Cl | enzyme activity | inhibitor | – | 5 µM | remaining activity | 103%
Cc1cc(NC(=O)c2cccc3cc(-c4cccc5[nH]nc(N)c45)ccc23)ccc1F | enzyme activity | inhibitor | – | 0.1 µM | activity vs control | 109%
COc1cc2ncnc(Nc3ccc(Oc4ccccc4)c(C)c3C)c2cc1OC | enzyme activity | inhibitor | – | 1 µM | inhibition | 5%
CN1CC(Oc2cnc(C#N)cc2-c2ccn3nc(NC(=O)C4CC4)cc3c2)C1 | enzyme activity | inhibitor | – | 1 µM | inhibition | -11%
CNC(=O)Nc1ccc2c(c1)[C@@]1(CC2)OC(=O)N(CC(=O)N(Cc2ccc(F)cc2)[C@@H](C)C(F)(F)F)C1=O | cell-free assay | – | competition with immobilised ligand | 1 µM | remaining binding | 87%
Cc1ccc(C(=O)NCc2ccsc2)cc1C#Cc1cn(C(C)C)c2ncnc(N)c12 | enzyme activity | inhibitor | – | 1 µM | activity vs control | 118%
CN1CCN(c2cnc3c(C4CCN(C(=O)c5ccc(OC(F)(F)F)cc5N)CC4)ncnc3c2)CC1 | cell-free assay | – | competition with immobilised ligand | 1 µM | remaining binding | 86%
COc1cc(-c2cc(-c3ccc(N4CCNCC4)cc3)cnc2C)cc(OC)c1OC | enzyme activity | inhibitor | – | 0.1 µM | inhibition | 2%
CCN(CC)c1ccc(C2=NNC(=O)CC2C)cc1[N+](=O)[O-] (stereo not shown) | enzyme activity | inhibitor | – | 10 µM | remaining activity | 105%
Cc1ccc(C(=O)Nc2ccc(CN3CCN(C)CC3)c(C(F)(F)F)c2)cc1C#Cc1cnc2cccnn12 | enzyme activity | – | – | 23.5 nM | remaining activity | 91%
Cc1cnc(NC2CCOCC2)nc1-n1cnc(C(=O)NC(CN)c2cc(F)cc(Cl)c2)c1 (stereo not shown) | enzyme activity | inhibitor | radiometric | 1 µM | remaining activity | 100%
Cn1cnc(Br)c1C1=CN(c2ncnc3[nH]cnc23)CCS1 | enzyme activity | inhibitor | radiometric | 50 nM | inhibition | 29.7%
CC(C)c1ccc(NC(=O)c2cccs2)c(-c2nc3ccccc3[nH]c2=O)c1 | enzyme activity | inhibitor | – | 1 µM | activity vs control | 108%
CN(c1ccnc(CNc2nc(Nc3ccc4c(c3)CC(=O)N4)ncc2C(F)(F)F)n1)S(C)(=O)=O | cell-free assay | – | competition with immobilised ligand | 1 µM | remaining binding | 100%
Cn1cncc1C1=CN(c2ncnc3[nH]cnc23)CCS1 | enzyme activity | inhibitor | radiometric | 50 nM | inhibition | 15.8%
CNCc1ccccc1-c1csc([C@H](C)Nc2nc(C)nc3cc(OC)c(OC)cc23)c1 | cell-free assay | – | competition with immobilised ligand | 1 µM | remaining binding | 100%
CCCOc1ccc(OC)c(F)c1C(=O)c1ccc(C(=O)N[C@@H]2CNC[C@H]2NC(=O)c2ccc3[nH]ncc3c2)cc1 | enzyme activity | inhibitor | – | 10 µM | remaining activity | 16%
CC(C)(O)c1cncc(-c2nc3ccc(F)cc3n2C2CC2)c1 | cell-free assay | – | competition with immobilised ligand | 1 µM | remaining binding | 98%
CNC(=O)c1cc(Oc2ccc(NC(=O)Nc3ccc(Cl)c(C(F)(F)F)c3)cc2)ccn1 | enzyme activity | inhibitor | – | 10 µM | inhibition | 0%
